Experimental data published in paper PMC10032210 (Biomaterials, 2022).

How the values were obtained:
PANC1 = assay: In vitro uptake of GNRs, gold content by ICP-MS; format: cell-based, Human; conditions: 10 μM CA074 for 12 hr, then peptide GNR 24 hr
Method in brief: (§1)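 Cells in 10% FBS medium (HT29 McCoy's, MDA MB231 DMEM, PANC1 RPMI 1640) at 37 °C, 5% CO2. At 70% confluence: 10 μM CA074 for 12 hr, then 0.05 OD GNR in serum-free medium for 24 hr. Cells washed, trypsinized, pelleted, dried at 56 °C and digested in aqua regia (60 °C, 4 hr). Gold measured by ICP-MS against gold standards, normalized to cell count; mean ± SEM.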

MDAMB231 = assay: In vitro uptake of GNRs, gold content by ICP-MS; format: cell-based, Human; conditions: 10 μM CA074 for 12 hr, then peptide GNR 24 hr
Method in brief: as §1

HT29 xenograft tumors = assay: In vivo tumor uptake of GNRs, gold content by ICP-MS; design: species or system mice; conditions: CA074 10 mg/kg i.p., peptide GNR 8 OD i.v., 24 hr
Method in brief: (§2)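 Male athymic Swiss nude mice carried bilateral subcutaneous HT29, HCT116 and DLD1 xenografts (1×10^6 cells in PBS). At 7–8 mm tumors, mice were randomized, n=4/group. CA074 10 mg/kg i.p. daily; 100 μL of 8 OD GNR i.v. by tail vein on day 3 of CA074. At 24 hr, tumors and organs were harvested, weighed, lyophilized and digested in aqua regia. Gold by ICP-MS per gram dry tissue; mean ± SEM, unpaired two-tailed t-test.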

HT29 = assay: In vitro uptake of GNRs, gold content by ICP-MS; format: cell-based, Human; conditions: 10 μM CA074 for 12 hr, then peptide GNR 24 hr
Method in brief: as §1

HCT116 xenograft tumors = assay: In vivo tumor uptake of GNRs, gold content by ICP-MS; design: species or system mice; conditions: CA074 10 mg/kg i.p., peptide GNR 8 OD i.v., 24 hr
Method in brief: as §2

Cathepsin B = Cathepsin B (Homo sapiens, UniProt P07858); assay: Cathepsin B-mediated hydrolysis of peptide constructs followed by HPLC; format: biochemical; conditions: Cathepsin B 1.34 × 10^−13 M, 25 °C, least-squares regression
Method in brief: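 Substrate at 1·10^-7 M with cathepsin B (1.34·10^-13 M, activated by 1 mM DTT) in 50 mM sodium citrate pH 6.0, 1 mL, filter-sterilized, held dark at 25 °C. Repeated reversed-phase HPLC injections ran over ≥6× reaction half-life; UV detection at 220 nm. Percentage substrate remaining came from peak area versus known injected amount. Pseudo-first-order half-life given as mean ± SD; ≥3 repeats.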

Row | Molecule | change in peptide GNR uptake (ICP-MS) with CA074 compared to peptide GNRs alone (PANC1) | change in peptide GNR uptake (ICP-MS) with CA074 compared to peptide GNRs alone (MDAMB231) | effect of inhibitor on peptide GNR uptake by xenograft tumors (ICP-MS) (HT29 xenograft tumors) | change in peptide GNR uptake (ICP-MS) with CA074 compared to peptide GNRs alone (HT29) | effect of inhibitor on peptide GNR uptake by xenograft tumors (ICP-MS) (HCT116 xenograft tumors) | degradation reaction half-life (t½) relative to native GFGFVG peptide (Cathepsin B)
1 | CCCNC(=O)[C@H]1O[C@@H]1C(=O)N[C@H](C(=O)N1CCC[C@H]1C(=O)O)[C@@H](C)CC [CA074] | two-fold reduction | two-fold reduction | abrogates the increased uptake | two-fold reduction | abrogates the increased uptake | –
2 | MeO-PEG20k-GFGFVG [PEGylated GFGFVG] | – | – | – | – | – | nearly three-fold
3 | MeO-PEG20k-GGFGFVGGR9WC | – | – | – | – | – | about three-fold higher
